According to ChEMBL document CHEMBL5104177, “Discovery and Crystallographic Studies of Trisubstituted Piperazine Derivatives as Non-Covalent SARS-CoV-2 Main Protease Inhibitors with High Target Specificity and Low Toxicity” (J Med Chem, 2022):
pIC50: −log10 of the molar value.

What was measured:
SARS-CoV-2 [1] = assay: Antiviral activity against SARS-CoV-2 infected in Vero E6 cells assessed as inhibition of viral replication incubated for 25 to 26 hrs by EliSpot reader based analysis; type: functional, organism-based; details: Severe acute respiratory syndrome coronavirus 2, Vero C1008
Outline: (§1)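 Antiviral assay in SARS-CoV-2-infected Vero E6 cells, with remdesivir and GC-376 as positive controls, n = 3 biological replicates, SD reported. The potency index is EC50(remdesivir)/EC50(test compound), both measured in this assay.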

[2] = Cytotoxicity against African green monkey Vero E6 cells assessed as reduction in cell viability incubated for 26 hrs by celltiter 96 aqueous non-radioactive cell proliferation assay; type: toxicity, cell-based, Vero C1008; details: chlorocebus sabaeus
Outline: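 Cytotoxicity measured in Vero E6 cells run in parallel with the antiviral assay, n = 3 biological replicates, SD reported.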

Cathepsin B = Cathepsin B (Homo sapiens, UniProt P07858); assay: Inhibition of human Cathepsin B using Z-Leu-Arg-AMC as fluorogenic substrate incubated for 60 mins by FRET assay
[3] = target: Replicase polyprotein 1ab (Severe acute respiratory syndrome coronavirus 2, UniProt P0DTD1); assay: Inhibition of SARS-CoV-2 main protease using MCA-AVLQSGFR-Lys(Dnp)-Lys-NH2 as fluorescent substrate preincubated for 10 mins followed by substrate addition and measured every 10 sec for 10 mins by FRET assay
Cathepsin K = target: T1, Cathepsin K (Homo sapiens, UniProt P43235); assay: Inhibition of human Cathepsin K using Ac-LR-AMC as fluorogenic substrate incubated for 60 mins by FRET assay
T1 sequence (P43235 whole entry): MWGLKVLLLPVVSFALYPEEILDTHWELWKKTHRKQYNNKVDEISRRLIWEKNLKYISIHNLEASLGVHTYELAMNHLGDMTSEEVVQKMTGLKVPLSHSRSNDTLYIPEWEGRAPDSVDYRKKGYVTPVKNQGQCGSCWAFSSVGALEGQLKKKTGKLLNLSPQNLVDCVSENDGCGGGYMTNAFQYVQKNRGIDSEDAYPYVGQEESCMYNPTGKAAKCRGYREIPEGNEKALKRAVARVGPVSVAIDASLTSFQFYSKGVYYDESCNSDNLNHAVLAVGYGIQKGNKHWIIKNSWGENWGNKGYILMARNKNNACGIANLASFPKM

Cathepsin F = target: T2, Cathepsin F (Homo sapiens, UniProt Q9UBX1); assay: Inhibition of human Cathepsin F using Z-Phe-Arg-AMC as fluorogenic substrate incubated for 60 mins by FRET assay
T2 sequence (Q9UBX1 whole entry): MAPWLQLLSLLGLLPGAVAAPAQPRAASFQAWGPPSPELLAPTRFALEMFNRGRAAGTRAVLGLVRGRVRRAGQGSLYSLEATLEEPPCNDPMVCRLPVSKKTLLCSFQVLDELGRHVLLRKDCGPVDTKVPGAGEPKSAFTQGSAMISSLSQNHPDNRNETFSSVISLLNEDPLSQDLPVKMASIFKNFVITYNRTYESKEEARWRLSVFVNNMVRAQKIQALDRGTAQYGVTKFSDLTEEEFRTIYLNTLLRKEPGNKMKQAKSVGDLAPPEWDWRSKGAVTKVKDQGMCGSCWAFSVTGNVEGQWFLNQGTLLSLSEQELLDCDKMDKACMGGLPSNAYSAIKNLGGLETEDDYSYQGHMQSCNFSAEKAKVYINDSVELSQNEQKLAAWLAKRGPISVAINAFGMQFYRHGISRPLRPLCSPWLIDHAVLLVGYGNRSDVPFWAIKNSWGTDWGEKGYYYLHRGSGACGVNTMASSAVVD

Procathepsin L = Procathepsin L (Homo sapiens, UniProt P07711); assay: Inhibition of human Cathepsin L using Z-Leu-Arg-AMC as fluorogenic substrate incubated for 60 mins by FRET assay
SARS-CoV-2 [4] = assay: Potency index, ratio of remdesivir EC50 to test compound EC50 for Antiviral activity against SARS-CoV-2 infected in Vero E6 cells assessed as inhibition of viral replication incubated for 25 to 26 hrs by EliSpot reader based analysis; type: functional, Severe acute respiratory syndrome coronavirus 2; outline: as §1
Caspase-3 = target: T3, Caspase-3 (Homo sapiens, UniProt P42574); assay: Inhibition of human caspase-3 using Ac-Asp-Glu-Val-Asp-pNA as substrate incubated for 60 mins by FRET assay
T3 sequence (P42574 whole entry): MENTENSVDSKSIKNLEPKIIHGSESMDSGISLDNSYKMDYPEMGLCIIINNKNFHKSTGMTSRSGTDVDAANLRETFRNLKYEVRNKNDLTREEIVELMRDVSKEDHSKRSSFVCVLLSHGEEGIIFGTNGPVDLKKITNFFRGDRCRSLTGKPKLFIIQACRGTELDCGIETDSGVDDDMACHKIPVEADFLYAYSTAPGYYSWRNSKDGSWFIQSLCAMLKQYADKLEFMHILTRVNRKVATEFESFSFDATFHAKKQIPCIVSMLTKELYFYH

[5] = Inhibition of SARS-CoV-1 main protease; design: species or system Severe acute respiratory syndrome-related coronavirus
Outline: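 SARS-CoV-1 Mpro inhibition tested in addition to SARS-CoV-2 Mpro. Values are mean ± SD of three independent experiments.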

Sequence of Procathepsin L (P07711 whole entry): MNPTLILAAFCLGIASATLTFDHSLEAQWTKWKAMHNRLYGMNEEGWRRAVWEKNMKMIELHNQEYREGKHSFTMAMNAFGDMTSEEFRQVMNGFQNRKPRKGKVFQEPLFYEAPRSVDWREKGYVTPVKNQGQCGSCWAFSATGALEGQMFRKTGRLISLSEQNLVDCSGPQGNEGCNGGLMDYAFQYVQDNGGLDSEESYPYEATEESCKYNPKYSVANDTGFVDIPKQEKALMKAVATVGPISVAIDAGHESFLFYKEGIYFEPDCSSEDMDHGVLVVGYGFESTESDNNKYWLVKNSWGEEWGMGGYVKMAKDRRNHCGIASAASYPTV

Row | Structure (SMILES) | pIC50 (SARS-CoV-2 [1]) | CC50 at 26 h [2] | pIC50 [3] | pIC50 [5] | further results
1 | Cn1cnc(Cn2c(=O)[nH]/c(=N\c3cc4cn(C)nc4cc3Cl)n(Cc3cc(F)c(F)cc3F)c2=O)n1 | 6.43 | > 100000 nM |  |  | 
2 | O=C(NCc1cccs1)[C@@H]1CN(C(=O)c2cncc3ccccc23)CCN1c1ccc(Cl)c(Cl)c1 | 6.00 | > 100000 nM | 9.36 |  | pIC50 (Cathepsin B): 4.30; pIC50 (Cathepsin K): 4.30; pIC50 (Cathepsin F): 4.30; pIC50 (Procathepsin L): 4.30; Ratio (SARS-CoV-2 [4]): 2.8; pIC50 (Caspase-3): 4.30
3 | O=C(NCc1cccs1)[C@@H]1CN(C(=O)c2cc(=O)[nH]c(=O)[nH]2)CCN1Cc1ccc(Cl)cc1Cl | < 4.30 | > 100000 nM | 9.36 | 5.89 | 
4 | O=C(NCc1ccco1)[C@@H]1CN(C(=O)c2cc(=O)[nH]c(=O)[nH]2)CCN1Cc1ccc(Cl)cc1Cl |  |  | 9.32 | 5.78 | 
5 | O=C(NCc1ccco1)[C@@H]1CN(C(=O)c2cc(=O)[nH]c(=O)[nH]2)CCN1c1ccc(Cl)c(Cl)c1 | < 4.30 | > 100000 nM | 9.46 | 6.00 | 
6 | O=C(NCc1cccs1)C1CN(C(=O)c2cc(=O)[nH]c(=O)[nH]2)CCN1c1ccc(Cl)c(Cl)c1 (racemic) |  |  | 9.21 |  | 
7 | O=C(NCc1ccco1)C1CN(C(=O)c2cc(=O)[nH]c(=O)[nH]2)CCN1c1ccc(Cl)c(Cl)c1 (racemic) |  |  | 9.10 |  | 
8 | O=C(NCc1cccs1)[C@@H]1CN(C(=O)c2cc(=O)[nH]c(=O)[nH]2)CCN1c1ccc(Cl)c(Cl)c1 (racemic) | < 4.30 | > 100000 nM | 9.40 | 5.96 | 
